Active and inactive are the calls of the source. The rule behind the calls is not given here.
How the values were obtained:
[1] = target: T1, Prostaglandin G/H synthase 2 (Homo sapiens) (UniProt P35354); assay: Inhibition of COX2 (unknown origin) assessed as reduction in PGG2 to PGH2 conversion by measuring N,N,N',N'-tetramethyl-p-phenylenediamine oxidation at 100 uM by spectrophotometry
T1 sequence (whole entry): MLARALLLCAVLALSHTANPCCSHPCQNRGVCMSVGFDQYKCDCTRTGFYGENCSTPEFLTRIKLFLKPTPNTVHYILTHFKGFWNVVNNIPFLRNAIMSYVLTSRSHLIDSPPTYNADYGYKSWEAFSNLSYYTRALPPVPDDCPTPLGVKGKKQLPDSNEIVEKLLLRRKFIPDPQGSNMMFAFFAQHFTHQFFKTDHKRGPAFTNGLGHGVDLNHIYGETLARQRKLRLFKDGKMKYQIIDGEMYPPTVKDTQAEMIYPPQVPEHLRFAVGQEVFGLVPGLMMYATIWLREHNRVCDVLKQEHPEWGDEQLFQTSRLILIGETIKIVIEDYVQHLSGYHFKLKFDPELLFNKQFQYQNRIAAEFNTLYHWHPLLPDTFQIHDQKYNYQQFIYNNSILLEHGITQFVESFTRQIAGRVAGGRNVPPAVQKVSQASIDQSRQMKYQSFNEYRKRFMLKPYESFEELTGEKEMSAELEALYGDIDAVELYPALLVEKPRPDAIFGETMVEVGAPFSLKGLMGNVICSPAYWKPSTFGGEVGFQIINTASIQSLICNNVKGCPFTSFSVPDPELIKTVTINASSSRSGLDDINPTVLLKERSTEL

[2] = target: T2, Polyunsaturated fatty acid lipoxygenase ALOX15 (Homo sapiens) (UniProt P16050); assay: Activation of 15-LOX in human whole blood assessed as increase in 15-HETE production at 100 uM pre-incubated for 20 mins before stimulation with LPS and A23187 for 120 mins in presence of 2 uM […] inhibitor Zileuton by LC-MS/MS method; type: tissue-based
T2 sequence (whole entry): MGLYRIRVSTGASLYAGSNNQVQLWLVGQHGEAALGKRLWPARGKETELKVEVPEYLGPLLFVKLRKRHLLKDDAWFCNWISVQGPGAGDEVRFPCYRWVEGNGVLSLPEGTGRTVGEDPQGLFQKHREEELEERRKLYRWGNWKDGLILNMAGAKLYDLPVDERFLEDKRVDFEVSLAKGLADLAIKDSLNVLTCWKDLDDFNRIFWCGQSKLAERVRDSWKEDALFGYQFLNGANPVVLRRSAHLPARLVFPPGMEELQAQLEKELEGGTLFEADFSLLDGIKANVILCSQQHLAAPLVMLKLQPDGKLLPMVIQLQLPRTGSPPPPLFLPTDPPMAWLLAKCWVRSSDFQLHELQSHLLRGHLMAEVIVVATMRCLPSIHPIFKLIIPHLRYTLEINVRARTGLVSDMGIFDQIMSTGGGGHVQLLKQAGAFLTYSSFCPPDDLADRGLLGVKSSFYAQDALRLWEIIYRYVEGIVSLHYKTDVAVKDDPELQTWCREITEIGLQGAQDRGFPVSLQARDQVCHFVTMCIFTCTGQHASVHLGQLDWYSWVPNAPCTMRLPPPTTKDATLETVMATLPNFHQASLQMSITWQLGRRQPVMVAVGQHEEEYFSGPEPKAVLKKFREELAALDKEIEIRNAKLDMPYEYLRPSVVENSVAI
Summary of the method: (§1)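 Human blood preincubated 20 min at 37 °C with DMSO vehicle or compound in DMSO. LPS added at 100 μg/mL for 24 h at 37 °C, then A23187 at 20 μg/mL final. Samples frozen in liquid nitrogen at time points, lysed by freeze–thaw, with PGB2 internal standard. Analysed by C18 LC-MRM MS, negative ion. Change = control-normalized concentration minus 1, ×100%; 120 min value from AUC.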

Blood = assay: Reduction in LTB4 in production in human whole blood at 100 uM pre-incubated for 20 mins before stimulation with LPS and A23187 for 120 mins by LC-MS/MS method; type: functional; set-up: scale not given: the % may be the effect or the level left; summary of the method: as §1
[3] = target: Prostaglandin G/H synthase 1 (Homo sapiens) (UniProt P23219); assay: Activation of COX1 (unknown origin) assessed as PGG2 to PGH2 conversion by measuring N,N,N',N'-tetramethyl-p-phenylenediamine oxidation at 100 uM by spectrophotometry
Sequence of Prostaglandin G/H synthase 1 (Homo sapiens) (P23219 whole entry): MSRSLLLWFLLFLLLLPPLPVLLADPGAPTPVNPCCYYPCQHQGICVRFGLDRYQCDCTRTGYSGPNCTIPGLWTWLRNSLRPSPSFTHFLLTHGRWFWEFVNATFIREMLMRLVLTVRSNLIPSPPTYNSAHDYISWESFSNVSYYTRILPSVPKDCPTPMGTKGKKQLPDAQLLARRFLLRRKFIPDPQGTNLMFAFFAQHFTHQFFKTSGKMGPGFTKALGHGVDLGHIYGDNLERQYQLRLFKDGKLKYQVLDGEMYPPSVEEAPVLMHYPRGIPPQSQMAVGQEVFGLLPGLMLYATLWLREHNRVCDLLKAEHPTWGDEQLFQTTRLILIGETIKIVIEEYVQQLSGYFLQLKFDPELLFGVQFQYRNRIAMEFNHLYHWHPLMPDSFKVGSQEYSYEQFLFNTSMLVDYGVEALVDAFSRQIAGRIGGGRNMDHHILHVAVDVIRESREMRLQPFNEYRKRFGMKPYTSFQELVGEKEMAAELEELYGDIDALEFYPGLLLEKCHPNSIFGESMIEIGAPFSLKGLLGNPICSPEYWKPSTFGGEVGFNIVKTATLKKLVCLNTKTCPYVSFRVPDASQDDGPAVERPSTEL

[4] = target: T3, Leukotriene A-4 hydrolase (Homo sapiens) (UniProt P09960); assay: Activation of LTA4H hydrolase activity (unknown origin) assessed as LTB4 formation at 100 uM by enzyme linked immunosorbent assay
T3 sequence (whole entry): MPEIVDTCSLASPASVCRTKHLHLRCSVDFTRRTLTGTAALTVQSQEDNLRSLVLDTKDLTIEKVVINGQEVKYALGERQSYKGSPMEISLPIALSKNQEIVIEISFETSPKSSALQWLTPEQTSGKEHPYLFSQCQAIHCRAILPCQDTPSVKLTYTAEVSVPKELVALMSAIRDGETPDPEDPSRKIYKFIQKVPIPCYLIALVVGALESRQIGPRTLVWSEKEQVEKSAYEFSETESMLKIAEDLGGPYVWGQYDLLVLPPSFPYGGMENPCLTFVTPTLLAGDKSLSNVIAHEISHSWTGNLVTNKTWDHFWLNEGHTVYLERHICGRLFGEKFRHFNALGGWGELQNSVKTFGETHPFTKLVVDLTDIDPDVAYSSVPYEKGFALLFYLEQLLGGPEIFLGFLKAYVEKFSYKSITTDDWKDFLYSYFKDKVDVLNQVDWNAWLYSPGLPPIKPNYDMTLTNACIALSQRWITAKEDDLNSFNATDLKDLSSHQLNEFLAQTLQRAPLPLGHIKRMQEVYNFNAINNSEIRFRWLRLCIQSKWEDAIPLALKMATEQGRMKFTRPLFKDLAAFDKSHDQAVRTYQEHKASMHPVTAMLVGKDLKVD
Summary of the method: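 LTA4H hydrolase activity read as LTB4 formation by ELISA. Compound handled as in the 15-LOX assay.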

[5] = target: T2, Polyunsaturated fatty acid lipoxygenase ALOX15 (Homo sapiens); assay: Activation of 15-LOX in human whole blood assessed as LTB4 production at 100 uM pre-incubated for 20 mins before stimulation with LPS and A23187 for 120 mins in presence of 2 uM 5-LOX inhibitor Zileuton by LC-MS/MS method; type: tissue-based; summary of the method: as §1
[6] = target: Prostaglandin G/H synthase 1 (Homo sapiens) (UniProt P23219); assay: Inhibition of COX1 (unknown origin) assessed as reduction in PGG2 to PGH2 conversion by measuring N,N,N',N'-tetramethyl-p-phenylenediamine oxidation at 100 uM by spectrophotometry

inhibition [1]: < 5%
Activity [2]: Active
Activity [3]: < 5%
Activity [4]: < 5%
Activity [5]: 54%
inhibition [6]: < 5%
SMILES: CN1CCN(CC(=O)N2N=C3/C(=C/c4ccccc4)CCCC3C2c2ccccc2)CC1 (configuration not stated)
Activity (Blood): 52%

Source: ChEMBL document CHEMBL3817796, “Discovery of Novel 15-Lipoxygenase Activators To Shift the Human Arachidonic Acid Metabolic Network toward Inflammation Resolution” (J Med Chem, 2016)
